According to ChEMBL document CHEMBL1125557, “Dihydropyrimidine angiotensin II receptor antagonists” (J Med Chem, 1992):
pKi: −log10 of the molar value. “And” between values parts separate entries of the source, which are not always exact repeats. Equal values may be shown once. Each block holds one compound with its values, some of them ahead of it.

What was measured:
Rattus norvegicus [1] = assay: In vivo antihypertensive activity against spontaneously hypertensive rats after oral administration of 10 uM/Kg dose between 0-6 hours; format: functional
Summary of the method: (§1)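 Male SHR, surgically prepared, recovered 2 weeks on regular food and water. Low-NaCl diet from 5 days before testing; furosemide 2.5 mg/kg on 3 consecutive days before testing. Compounds given orally as agar suspension. Mean arterial pressure monitored for 24 h; maximum % fall in pressure per 6-h interval, n = 8-10.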

Rattus norvegicus [2] = assay: In vivo antihypertensive activity against spontaneously hypertensive rats after oral administration of 30 umol/kg dose between 0-6 hours; format: functional; summary of the method: as §1
Rattus norvegicus [3] = assay: In vivo antihypertensive activity against spontaneously hypertensive rats after oral administration of 10 uM/Kg dose between 18-24 hours; format: functional; summary of the method: as §1
Rattus norvegicus [4] = assay: Compound was tested in vivo for antagonistic activity for the 50% inhibition of AII pressor response in male rats after intravenous administration; format: functional
Summary of the method: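 Normotensive male rats received three doses of test agent iv, then AII challenge (100 ng/kg iv) 2 min later. ED50 (dose halving the AII pressor response) from simplex curve fit of log dose versus maximum percent inhibition; n = 4.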

Rattus norvegicus [5] = assay: In vivo antihypertensive activity against spontaneously hypertensive rats after oral administration of 30 uM/Kg dose between 6-12 hours; format: functional; summary of the method: as §1
Rattus norvegicus [6] = assay: In vivo antihypertensive activity against spontaneously hypertensive rats after oral administration of 30 uM/Kg dose between 12-18 hours; format: functional; summary of the method: as §1
Rattus norvegicus [7] = assay: In vivo antihypertensive activity against spontaneously hypertensive rats after oral administration of 10 uM/Kg dose between 6-12 hours; format: functional; summary of the method: as §1
Rattus norvegicus [8] = assay: In vivo antihypertensive activity against spontaneously hypertensive rats after oral administration of 10 uM/Kg dose between 12-18 hours; format: functional; summary of the method: as §1
Oryctolagus cuniculus = organism: Oryctolagus cuniculus; assay: In vitro functional potency by antagonism of angiotensin II induced contraction of isolated rabbit aorta
Summary of the method: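 Isolated rabbit aorta contracted by angiotensin II; antagonism expressed as KB (nM, ±SEM).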

Rattus norvegicus [9] = assay: In vivo antihypertensive activity against spontaneously hypertensive rats after oral administration of 30 uM/Kg dose between 18-24 hours; format: functional; summary of the method: as §1
[10] = target: T1, Type-1 angiotensin II receptor B (Rattus norvegicus, UniProt P29089); assay: Inhibition of [125I]- Sar,Ile8-angiotensin II binding to rat adrenal cortical membrane angiotensin II receptor
T1 sequence (P29089 whole entry): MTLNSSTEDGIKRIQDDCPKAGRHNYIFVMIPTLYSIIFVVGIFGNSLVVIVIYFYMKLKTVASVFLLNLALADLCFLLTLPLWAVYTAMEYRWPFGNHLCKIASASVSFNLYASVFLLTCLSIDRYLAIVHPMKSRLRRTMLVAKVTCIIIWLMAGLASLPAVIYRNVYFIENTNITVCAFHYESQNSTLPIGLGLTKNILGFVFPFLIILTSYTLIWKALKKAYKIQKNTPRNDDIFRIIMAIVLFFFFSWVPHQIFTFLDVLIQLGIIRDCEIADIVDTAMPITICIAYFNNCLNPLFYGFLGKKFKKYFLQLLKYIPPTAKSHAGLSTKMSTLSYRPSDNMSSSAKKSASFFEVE

Rattus norvegicus [11] = assay: In vivo antihypertensive activity against spontaneously hypertensive rats after oral administration of 30 uM/Kg dose between 0-6 hours; format: functional; summary of the method: as §1
Rattus norvegicus [12] = assay: In vivo antihypertensive activity against spontaneously hypertensive rats after oral administration of 10 umol/kg dose between 0-6 hours; format: functional; summary of the method: as §1
Rattus norvegicus [13] = assay: In vivo antihypertensive activity against spontaneously hypertensive rats after oral administration of 10 umol/kg dose between 6-12 hours; format: functional; summary of the method: as §1
Rattus norvegicus [14] = assay: In vivo antihypertensive activity against spontaneously hypertensive rats after oral administration of 30 umol/kg dose between 6-12 hours; format: functional; summary of the method: as §1
Rattus norvegicus [15] = assay: In vivo antihypertensive activity against spontaneously hypertensive rats after oral administration of 30 umol/kg dose between 18-24 hours; format: functional; summary of the method: as §1
Rattus norvegicus [16] = assay: In vivo antihypertensive activity against spontaneously hypertensive rats after oral administration of 30 umol/kg dose between 12-18 hours; format: functional; summary of the method: as §1

SMILES: CCCCC1=NC(Cl)=C(C(=O)OCC)C(C)N1Cc1ccc(-c2ccccc2-c2nnn[n-]2)cc1.[K+] (stereo unspecified)
- Decrease in blood pressure (Rattus norvegicus [1]): 14%
- Decrease in blood pressure (Rattus norvegicus [2]): 23%
- Decrease in blood pressure (Rattus norvegicus [3]): 17%
- ED50 (Rattus norvegicus [4]): 1.65 µmol/kg
- Decrease in blood pressure (Rattus norvegicus [5]): 20%
- Decrease in blood pressure (Rattus norvegicus [6]): 19%
- Decrease in blood pressure (Rattus norvegicus [7]): 14%
- Decrease in blood pressure (Rattus norvegicus [8]): 15%
- Kb (Oryctolagus cuniculus; Oryctolagus cuniculus, Aorta): 5.3 nM
- Decrease in blood pressure (Rattus norvegicus [9]): 20%
- pKi [10]: 8.08

SMILES: CCCCc1nc(C)c(C(=O)OCC)c(=O)n1Cc1ccc(-c2ccccc2C(=O)O)cc1
- Kb (Oryctolagus cuniculus; Oryctolagus cuniculus, Aorta): 95 nM
- pKi [10]: 6.82

SMILES: CCCCC1=NC(C)(C)C(C(=O)OCC)=C(Cl)N1Cc1ccc(-c2ccccc2-c2nn[nH]n2)cc1
- Decrease in blood pressure (Rattus norvegicus [11]): 5%
- ED50 (Rattus norvegicus [4]): 2.4 µmol/kg
- Decrease in blood pressure (Rattus norvegicus [5]): 3%
- Decrease in blood pressure (Rattus norvegicus [6]): 4%
- Kb (Oryctolagus cuniculus; Oryctolagus cuniculus, Aorta): 24 nM
- Decrease in blood pressure (Rattus norvegicus [9]): 2%
- pKi [10]: 8.96

SMILES: CCCCc1ncc(C(=O)OCC)c(=O)n1Cc1ccc(-c2ccccc2C(=O)O)cc1
- Kb (Oryctolagus cuniculus; Oryctolagus cuniculus, Aorta): 610 nM
- pKi [10]: 7.09

SMILES: CCCCC1=NC(Cl)=C(C(=O)OCC)C(c2ccccc2)N1Cc1ccc(-c2ccccc2C(=O)O)cc1 (stereo unspecified)
- Kb (Oryctolagus cuniculus; Oryctolagus cuniculus, Aorta): 1000 nM

SMILES: CCCCC1=NC(Cl)=C(C(=O)O)C(C)N1Cc1ccc(-c2ccccc2-c2nn[nH]n2)cc1 (stereo unspecified)
- Decrease in blood pressure (Rattus norvegicus [11]): 8%
- ED50 (Rattus norvegicus [4]): 0.076 µmol/kg
- Decrease in blood pressure (Rattus norvegicus [5]): 0%
- Decrease in blood pressure (Rattus norvegicus [6]): 2%
- Kb (Oryctolagus cuniculus; Oryctolagus cuniculus, Aorta): 0.45 nM
- Decrease in blood pressure (Rattus norvegicus [9]): 1%
- pKi [10]: 9.00

SMILES: CCCCc1nc(Cl)c(CO)n1Cc1ccc(-c2ccccc2-c2nnn[n-]2)cc1.[K+] [LOSARTAN POTASSIUM]
- Decrease in blood pressure (Rattus norvegicus [12]): 13%
- Decrease in blood pressure (Rattus norvegicus [2]): 31%
- ED50 (Rattus norvegicus [4]): 1.8 µmol/kg
- Decrease in blood pressure (Rattus norvegicus [13]): 20%
- Kb (Oryctolagus cuniculus): 2.6 nM
- Decrease in blood pressure (Rattus norvegicus [14]): 35%
- Decrease in blood pressure (Rattus norvegicus [15]): 38% and 24%
- Decrease in blood pressure (Rattus norvegicus [16]): 37% and 22%

SMILES: CCCCc1nc(Cl)c(CO)n1Cc1ccc(-c2ccccc2-c2nnn[nH]2)cc1 [LOSARTAN]
- Kb (Oryctolagus cuniculus): 86 nM

More lines, main results first:

- pKi [10]: 6.00
SMILES: CCCCC1=NC(C)=C(C(=O)OCC)C(C)N1Cc1ccc(-c2ccccc2C(=O)O)cc1 (stereo unspecified)
- Kb (Oryctolagus cuniculus; Oryctolagus cuniculus, Aorta): 660 nM

- pKi [10]: 5.80
SMILES: CCCCc1nc(-c2ccccc2)c(C(=O)OCC)c(=O)n1Cc1ccc(-c2ccccc2C(=O)O)cc1
- Kb (Oryctolagus cuniculus; Oryctolagus cuniculus, Aorta): 140 nM

- pKi [10]: 6.07
SMILES: CCCCC1=NC(c2ccccc2)=C(C(=O)OCC)C(C)N1Cc1ccc(-c2ccccc2C(=O)O)cc1 (stereo unspecified)
- Kb (Oryctolagus cuniculus; Oryctolagus cuniculus, Aorta): 630 nM

- pKi [10]: 7.24
SMILES: CCCCC1=NC(C)(C)C(C(=O)OCC)=C(Cl)N1Cc1ccc(-c2ccccc2C(=O)O)cc1
- Kb (Oryctolagus cuniculus; Oryctolagus cuniculus, Aorta): 23 nM

- pKi [10]: 7.39
SMILES: CCCCC1=NC(Cl)=C(C(=O)OCC)C(C)N1Cc1ccc(-c2ccccc2C(=O)O)cc1 (stereo unspecified)
- Kb (Oryctolagus cuniculus; Oryctolagus cuniculus, Aorta): 70 nM

- pKi [10]: 6.72
SMILES: CCCCC1=NC(c2ccc(Cl)cc2)=C(C(=O)OCC)C(C)N1Cc1ccc(-c2ccccc2C(=O)O)cc1 (stereo unspecified)
- Kb (Oryctolagus cuniculus; Oryctolagus cuniculus, Aorta): 520 nM
